Laboratory results as given in ChEMBL document CHEMBL1134221, “RPR203494 a pyrimidine analogue of the p38 inhibitor RPR200765A with an improved in vitro potency” (Bioorg Med Chem Lett, 2001).

Legend:
[1] = Stability (%) in rat liver microsomes; assay type: ADME; conditions: read-out: % turnover
[2] = Inhibitory concentration against lipopolysaccharide induced TNF-alpha release on human monocytes; assay type: functional
In short: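 Adherent human monocytes (100,000 cells/well) are stimulated with LPS (10 ng/mL) for 18 h, with or without compound. Each experiment is run in quadruplicate. TNF-α is measured by sandwich ELISA, and EC50 is calculated for each compound.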

[3] = Oral bioavailability in rat; assay type: ADME, organism-based; conditions: in vivo
In short: (§1)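 Rat pharmacokinetics with the compound given alone: an iv arm at 1 mg/kg and an oral arm at 5 mg/kg. Plasma profiles give Cmax, Tmax, AUC, terminal half-life, total clearance and Vdss. Absolute oral bioavailability is derived by comparing the oral and iv exposures.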

MAP kinase p38 [4] = target: T1, MAP kinase p38 (Mus musculus, UniProt P47811+O08911+Q9WUI1+Q9Z1B7); experiment: Inhibitory activity against p38 kinase (40 ng/well) was determined in mouse
In short: (§2)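 Mouse p38 enzyme at 40 ng/well, run 1 h at room temperature. ATF-2 substrate is coated onto plates. Buffer is 25 mM Hepes pH 7.7 with 25 mM MgCl2, 2 mM dithiothreitol, 1 mM sodium orthovanadate and ATP. Phospho-ATF-2 is detected with phospho-specific primary antibodies. IC50 is given as mean±SEM of repeat experiments (n=3).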

[5] = Inhibitory activity against lipopolysaccharide induced TNF-alpha release on human monocytes at a concentration of 300 nM; assay type: functional
MAP kinase p38 [6] = target: T1, MAP kinase p38; experiment: Inhibition of murine Mitogen-activated protein kinase p38; assay type: protein assay; in short: as §2
[7] = Volume distribution after intravenous administration (1 mg/kg) in rat; assay type: ADME, organism-based; conditions: in vivo, read-out: Vdss; in short: as §1
[8] = Terminal half life after intravenous administration (1 mg/kg) in rat; assay type: ADME, organism-based; conditions: in vivo; in short: as §1
[9] = Terminal half life in Rat at a oral dose of 5 mg/kg; assay type: ADME, organism-based; design: dose 5 mg/kg, route oral; conditions: in vivo; in short: as §1
[10] = T max in Rat at a oral dose of 5 mg/kg; assay type: ADME, organism-based; design: dose 5 mg/kg, route oral; conditions: in vivo; in short: as §1
[11] = Maximum plasma concentration in Rat at a oral dose of 5 mg/kg; assay type: ADME, organism-based; design: dose 5 mg/kg, route oral; conditions: read-out: CPmax; in short: as §1
[12] = Area under curve after intravenous administration (1 mg/kg) in rat; assay type: ADME, organism-based; conditions: in vivo; in short: as §1
[13] = Area under curve in Rat at a oral dose of 5 mg/kg; assay type: ADME, organism-based; design: dose 5 mg/kg, route oral; conditions: in vivo; in short: as §1
[14] = Oral Bioavailability after intravenous administration (1 mg/kg) in rat; assay type: ADME, organism-based; conditions: in vivo, 5 mg/kg, in the assay text read “oral administration (5 mg/kg)” for “intravenous administration (1 mg/kg)”; in short: as §1
[15] = Plasma clearance after intravenous administration (1 mg/kg) in rat; assay type: ADME, organism-based; conditions: read-out: Clp (converted); in short: as §1

metabolised [1] | EC50 [2] | bioavailability [3] | SMILES | other results
18% | 319 nM |  | C[C@]1(C(=O)N2CCOCC2)CO[C@H](c2nc(-c3ccc(F)cc3)c(-c3ccnc(NCCO)n3)[nH]2)OC1 | 
 | 57 nM | 2% | C[C@]1(C(=O)N2CCOCC2)CO[C@H](c2nc(-c3ccc(F)cc3)c(-c3ccnc(NCCCO)n3)[nH]2)OC1 | 
 | 231 nM |  | C[C@]1(C(=O)N2CCOCC2)CO[C@H](c2nc(-c3ccc(F)cc3)c(-c3ccnc(Nc4cccnc4)n3)[nH]2)OC1 | 
54.1% | 33 nM | 6% | COc1cccc(Nc2nccc(-c3[nH]c([C@H]4OC[C@](C)(C(=O)N5CCOCC5)CO4)nc3-c3ccc(F)cc3)n2)c1 | 
23.9% | 49 nM | 1% | COc1ccc(CNc2nccc(-c3[nH]c([C@H]4OC[C@](C)(C(=O)N5CCOCC5)CO4)nc3-c3ccc(F)cc3)n2)cc1 | 
51% | 54 nM | 29% | C[C@]1(C(=O)N2CCOCC2)CO[C@H](c2nc(-c3ccc(F)cc3)c(-c3ccnc(Nc4ccccc4)n3)[nH]2)OC1 | IC50 (MAP kinase p38 [4]): 16 nM
40.7% |  |  | CN(C)c1nccc(-c2[nH]c([C@H]3OC[C@](C)(C(=O)N4CCOCC4)CO3)nc2-c2ccc(F)cc2)n1 | inhibition at 0.3 µM [5]: 8%
8.1% |  |  | CNc1nccc(-c2[nH]c([C@H]3OC[C@](C)(C(=O)N4CCOCC4)CO3)nc2-c2ccc(F)cc2)n1 | inhibition at 0.3 µM [5]: 38%
 | > 10000 nM |  | C[C@]1(C(=O)N2CCOCC2)CO[C@H](c2nc(-c3ccc(F)cc3)c(-c3ccnc(NCC(=O)O)n3)[nH]2)OC1 | 
29% | 570 nM |  | CN(C)CCNc1nccc(-c2[nH]c([C@H]3OC[C@](C)(C(=O)N4CCOCC4)CO3)nc2-c2ccc(F)cc2)n1 | 
 | 54 nM | 15% | COCCCNc1nccc(-c2[nH]c([C@H]3OC[C@](C)(C(=O)N4CCOCC4)CO3)nc2-c2ccc(F)cc2)n1 | IC50 (MAP kinase p38 [6]): 7 nM
18% |  |  | CN(C)CCCNc1nccc(-c2[nH]c([C@H]3OC[C@](C)(C(=O)N4CCOCC4)CO3)nc2-c2ccc(F)cc2)n1 | inhibition at 0.3 µM [5]: 27%
98.6% | 24 nM |  | C[C@]1(C(=O)N2CCOCC2)CO[C@H](c2nc(-c3ccc(F)cc3)c(-c3ccnc(NC4CCCCC4)n3)[nH]2)OC1 | 
 | 41 nM |  | C[C@]1(C(=O)N2CCOCC2)CO[C@H](c2nc(-c3ccc(F)cc3)c(-c3ccnc(Nc4ccncc4)n3)[nH]2)OC1 | 
92% | 70 nM |  | C[C@]1(C(=O)N2CCOCC2)CO[C@H](c2nc(-c3ccc(F)cc3)c(-c3ccnc(NCc4cccs4)n3)[nH]2)OC1 | 
89.1% | 110 nM |  | C=CCNc1nccc(-c2[nH]c([C@H]3OC[C@](C)(C(=O)N4CCOCC4)CO3)nc2-c2ccc(F)cc2)n1 | 
43.6% | 60 nM | 29% | C[C@]1(C(=O)N2CCOCC2)CO[C@H](c2nc(-c3ccc(F)cc3)c(-c3ccnc(NC4CC4)n3)[nH]2)OC1 | Vd [7]: 1.2 L/kg; half-life [8]: 72 min; half-life [9]: 84 min; Tmax [10]: 30 min; Cmax [11]: 620 ng/mL; AUC [12]: 580 ng·h/mL; AUC [13]: 1390 ng·h/mL; IC50 (MAP kinase p38 [6]): 9 nM; bioavailability [14]: 48%; clearance [15]: 30 mL/min/kg
68% | 12 nM | 24% | C[C@]1(C(=O)N2CCOCC2)CO[C@H](c2nc(-c3ccc(F)cc3)c(-c3ccnc(NCc4ccccc4)n3)[nH]2)OC1 | IC50 (MAP kinase p38 [6]): 5 nM
71% | 1.5 nM | 10% | C[C@H](Nc1nccc(-c2[nH]c([C@H]3OC[C@](C)(C(=O)N4CCOCC4)CO3)nc2-c2ccc(F)cc2)n1)c1ccccc1 | 
81% | 10 nM |  | C[C@@H](Nc1nccc(-c2[nH]c([C@H]3OC[C@](C)(C(=O)N4CCOCC4)CO3)nc2-c2ccc(F)cc2)n1)c1ccccc1 | 
 | 124 nM |  | CCCNc1nccc(-c2[nH]c([C@H]3OC[C@](C)(C(=O)N4CCOCC4)CO3)nc2-c2ccc(F)cc2)n1 | 
 |  |  | C[C@]1(C(=O)N2CCOCC2)CO[C@H](c2nc(-c3ccc(F)cc3)c(-c3ccnc(NCCC#N)n3)[nH]2)OC1 | inhibition at 0.3 µM [5]: 28%
99% |  |  | C[C@]1(C(=O)N2CCOCC2)CO[C@H](c2nc(-c3ccc(F)cc3)c(-c3ccnc(N4CCCCC4)n3)[nH]2)OC1 | inhibition at 0.3 µM [5]: 26%
3.5% |  |  | C[C@]1(C(=O)N2CCOCC2)CO[C@H](c2nc(-c3ccc(F)cc3)c(-c3ccnc(NCCC(=O)O)n3)[nH]2)OC1 | inhibition at 0.3 µM [5]: 6%
44.6% | 62 nM |  | C[C@]1(C(=O)N2CCOCC2)CO[C@H](c2nc(-c3ccc(F)cc3)c(-c3ccnc(NCc4ccc(F)cc4)n3)[nH]2)OC1 | 
25% | 45 nM | 25% | C[C@]1(C(=O)N2CCOCC2)CO[C@H](c2nc(-c3ccc(F)cc3)c(-c3ccnc(NCc4ccccn4)n3)[nH]2)OC1 | 
87% | 69 nM |  | C[C@]1(C(=O)N2CCOCC2)CO[C@H](c2nc(-c3ccc(F)cc3)c(-c3ccnc(NCC4CC4)n3)[nH]2)OC1 | 
17.6% |  |  | C[C@]1(C(=O)N2CCOCC2)CO[C@H](c2nc(-c3ccc(F)cc3)c(-c3ccnc(N)n3)[nH]2)OC1 | inhibition at 0.3 µM [5]: 39%
